Measured values reported in ChEMBL document CHEMBL1123799, “Cardiotonic agents. 1. Novel 8-aryl-substituted imidazo[1,2-a]- and -[1,5-a]pyridines and imidazo[1,5-a]pyridinones as potential positive inotropic agents” (J Med Chem, 1987).

Columns and labels:
[1] = Ability to inhibit canine cardiac cAMP phosphodiesterase III
Procedure, shortened: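 Crude enzyme from dog cardiac muscle homogenate, taken by differential centrifugation between 700g and 165000g. Assay at 37 °C with 10^-6 M cAMP plus [3H]cAMP (10^5 cpm/mL), 40 mM Tris pH 8.0, 10 mM MgCl2, 2.5 mM mercaptoethanol, 0.05 mg/mL BSA and 0.1 mg/mL enzyme. AMP and cAMP separated by PEI-cellulose ion-exchange TLC and counted by scintillation. Triplicate, up to 100 μM.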

Felis catus = species on record: Felis catus; experiment: Inotropic activity as dose required to cause 20% positive or negative change in contractile force of papillary muscle from cat; format: functional, Muscle tissue
Procedure, shortened: (§1)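 Papillary muscle (<1 mm diameter, ≥3 mm long) held isometric at 35 °C in bicarbonate saline (pH 7.3-7.5, 95% O2/5% CO2). Muscles under 500 mg/mm² force discarded. Compounds in water added to the bath at 1:1000, with a 15-min wash between doses. Norepinephrine 10 μM added last as internal standard. Force normalized to cross-sectional area (weight/length). Mean of ≥3 determinations.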

Canis familiaris [2] = species on record: Canis familiaris; experiment: Electrophysiological activity as concentration causing 20 % increase in the functional refractory period of canine ventricular muscle.; set-up: species or system Canis lupus familiaris, Muscle tissue
Procedure, shortened: (§2)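 Right-ventricle papillary muscle strips (5-6 mm × 1-2 mm) in a 3.5-mL bath, superfused with oxygenated saline at 36 ± 0.5 °C. Diastolic threshold set with 2 ms bipolar stimuli at 4000 ms cycle length. Paced at 4× threshold for 60 min. FRP found at 1000 ms cycle length with a premature S2 after every tenth S1 at shortening intervals. Various concentrations superfused, one compound per strip.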

Mustela putorius furo [3] = species on record: Mustela putorius furo; experiment: Inotropic activity as dose required to cause 20% positive or negative change in contractile force of papillary muscle from ferret; format: functional, Muscle tissue; procedure, shortened: as §1
Canis familiaris [4] = species on record: Canis familiaris; experiment: Electrophysiological activity as concentration of the drug causing 20 % increase in the functional refractory period of canine ventricular muscle.; set-up: species or system Canis lupus familiaris, Muscle tissue; procedure, shortened: as §2
Mustela putorius furo [5] = species on record: Mustela putorius furo; experiment: Inotropic activity as dose required to cause 20% positive or negative change in contractile force of papillary muscle from ferret

Compound | CF C20 (Felis catus) [µM] | FRP C20 (Canis familiaris [2]) [µM] | also measured
c1cc(-c2ccc(-n3ccnc3)cc2)c2nccn2c1 | 30 | – | IC50 [1]: 220 µM
Oc1ccc(-c2cccn3ccnc23)cc1 | 15 | -18 | –
Cc1ncc2c(-c3ccccc3)cccn12 | – | – | CF C20 (Mustela putorius furo [3]): -20 µM
CCc1nccn1-c1ccc(C2=CCCn3c2cnc3CC)cc1 | 0.8 | 9 | –
CS(=O)(=O)Nc1ccc(-c2cccn3ccnc23)cc1 | 10 | 50 | IC50 [1]: > 1000 µM
Cc1ccc(-c2cccn3c(O)ncc23)cc1 | 6 | – | –
Cc1nccn1-c1ccc(-c2cccn3c(C)nc(Br)c23)cc1 | 1 | – | FRP C20 (Canis familiaris [4]): 17 µM; IC50 [1]: 30 µM
CC(=O)Nc1ccc(C2=CCCn3c2cnc3C)cc1 | 10 | 40 | –
Cc1ncc2n1CCC=C2c1ccc(O)cc1 | 30 | 100 | –
C1=C(c2ccccc2)c2nccn2CC1 | -15 | – | –
Cc1nccn1-c1ccc(C2=CCCn3c2cnc3C)cc1 | 5 | 5 | IC50 [1]: 150 µM
CCOc1ccc(-c2cccn3c(C)ncc23)cc1 | -100 | – | –
COC(=O)c1nc(O)n2cccc(-c3ccc(C)cc3)c12 | -40 | – | –
CCOC(=O)c1nc(O)n2cccc(-c3ccccc3)c12 | – | – | CF C20 (Mustela putorius furo [5]): -10 µM
CCCCNC(=O)NC1CCN(c2ncnc3cc(OC)c(OC)cc23)CC1 [BUQUINERAN] | – | – | CF C20 (Mustela putorius furo [3]): 7 µM
C1=C(c2ccc(-n3ccnc3)cc2)c2nccn2CC1 | 29 | 100 | IC50 [1]: 550 µM
CSc1ccc(C(=O)c2[nH]c(=O)[nH]c2C)cc1 [ENOXIMONE] | 3 | – | –
Cc1nccn1-c1ccc(-c2cccn3c(C)ncc23)cc1 | 13 | 80 | IC50 [1]: 65 µM
Cc1ncc2n1CCC=C2c1ccccc1 | 10 | – | –
Cc1ncc2n1CCCC2c1ccc(NS(C)(=O)=O)cc1 (configuration not stated) | – | 80 | CF C20 (Mustela putorius furo [3]): 0.8 µM
Nc1ccc(C2=CCCn3ccnc32)cc1 | -5 | – | –
CCOc1ccc(C2=CCCn3c2cnc3C)cc1 | 20 | 30 | –
Cc1ncc2n1CCC=C2c1ccc(NS(C)(=O)=O)cc1 | 2 | 10 | –
c1ccc(-c2cccn3ccnc23)cc1 | 1 | 10 | –
Nc1ccc(-c2cccn3ccnc23)cc1 | 15 | – | –
COC(=O)c1nc(O)n2cccc(-c3ccc(-n4ccnc4C)cc3)c12 | 30 | – | –
Cc1ncc2n1CCC=C2c1ccc(-n2ccnc2)cc1 | 9 | 14 | –
